Measurements from ChEMBL document CHEMBL1128488, “4-Diazinyl- and 4-pyridinylimidazoles: potent angiotensin II antagonists. A study of their activity and computational characterization” (J Med Chem, 1995).

Tests used:
[1] = target: T1, Angiotensin II receptor (AT-1) type-1 (Rattus norvegicus, UniProt P29089+P25095); test: Inhibition of [3H]angiotensin II binding to rat adrenal cortex membrane containing angiotensin II receptor, type 1; format: tissue-based
T1 sequence (P29089 whole entry): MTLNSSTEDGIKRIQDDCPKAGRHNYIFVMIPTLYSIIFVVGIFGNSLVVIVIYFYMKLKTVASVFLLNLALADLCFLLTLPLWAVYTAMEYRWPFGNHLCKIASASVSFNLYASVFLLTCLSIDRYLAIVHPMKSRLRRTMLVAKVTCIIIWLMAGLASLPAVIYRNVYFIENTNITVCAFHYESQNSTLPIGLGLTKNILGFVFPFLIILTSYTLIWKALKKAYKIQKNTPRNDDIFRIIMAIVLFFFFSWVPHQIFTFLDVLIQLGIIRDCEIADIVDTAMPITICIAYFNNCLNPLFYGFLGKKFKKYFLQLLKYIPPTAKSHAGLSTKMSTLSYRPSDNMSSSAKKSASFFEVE
T1 sequence (P25095 whole entry): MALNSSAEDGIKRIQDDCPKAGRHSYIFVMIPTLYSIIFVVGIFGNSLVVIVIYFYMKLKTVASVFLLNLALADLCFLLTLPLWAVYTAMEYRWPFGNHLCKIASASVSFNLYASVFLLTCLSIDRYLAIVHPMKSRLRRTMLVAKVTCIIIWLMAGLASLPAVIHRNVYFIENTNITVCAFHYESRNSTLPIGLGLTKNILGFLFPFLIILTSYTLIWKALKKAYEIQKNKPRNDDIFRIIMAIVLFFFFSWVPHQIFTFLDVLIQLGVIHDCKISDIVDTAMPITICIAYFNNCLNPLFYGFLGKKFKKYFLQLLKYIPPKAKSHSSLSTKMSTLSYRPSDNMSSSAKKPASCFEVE

[2] = tested on: Rattus norvegicus; test: In vivo concentration inhibiting angiotensin II (A II) induced pressor response in conscious normotensive rats 30 mins after oral administration of 2 uM/kg.; format: functional
In short: (§1)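 Male Sprague-Dawley rats (280–340 g), premedicated ip with fentanyl/fluanisone and anesthetized with pentobarbital iv during preparation, then tested conscious. Vehicle or compound given orally by stomach tube at 2 μmol kg−1. A II bolus injections every 15 min for the first hour, then every 30 min, over 4 h.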

[3] = tested on: Rattus norvegicus; test: In vivo concentration inhibiting angiotensin II (A II) induced pressor response in conscious normotensive rats 15 mins after oral administration of 2 uM/kg.; format: functional; in short: as §1

For `CCCCc1nc(-c2cncnc2)cn1Cc1ccc(-c2ccccc2-c2nn[nH]n2)cc1`, the Ki [1] was 42 nM.

`CCCCc1nc(-c2cnc[n+]([O-])c2)cn1Cc1ccc(-c2ccccc2-c2nn[nH]n2)cc1` was tested, and the Ki [1] was 25 nM.

Compound `CCCCc1nc(-c2c(C(=O)OC)c(C)cc(C)[n+]2[O-])cn1Cc1ccc(-c2ccccc2-c2nn[nH]n2)cc1` has a Ki [1] of 9.1 nM and an Inhibition [2] of -29%.

`CCCCc1nc(-c2c(C(=O)OC)ccc[n+]2[O-])cn1Cc1ccc(-c2ccccc2-c2nn[nH]n2)cc1` was tested, and the Ki [1] was 29 nM.

`CCCCc1nc(-c2nc(C)c[n+]([O-])c2C)cn1Cc1ccc(-c2ccccc2-c2nn[nH]n2)cc1` showed a Ki [1] of 4.4 nM and an Inhibition [2] of -21%.

`CCCCc1nc(-c2nc(C)cc(C)c2C(=O)OC)cn1Cc1ccc(-c2ccccc2-c2nn[nH]n2)cc1` was tested, and the Ki [1] was 53 nM.

Work on `CCCCc1nc(-c2cncc(C(=O)OC)c2)cn1Cc1ccc(-c2ccccc2-c2nn[nH]n2)cc1` yielded a Ki [1] of 30 nM.

Work on `CCCCc1nc(-c2cccc(OC)n2)cn1Cc1ccc(-c2ccccc2-c2nn[nH]n2)cc1` yielded a Ki [1] of 25 nM and an Inhibition [3] of -11%.

Work on `CCCCc1nc(-c2c(C)ncc(C)[n+]2[O-])cn1Cc1ccc(-c2ccccc2-c2nn[nH]n2)cc1` yielded a Ki [1] of 2.5 nM and an Inhibition [2] of -44%.

`CCCCc1nc(-c2ncccn2)cn1Cc1ccc(-c2ccccc2-c2nn[nH]n2)cc1` was tested, and the Ki [1] was 59 nM.

Compound `CCCCc1nc(-c2ccc(C)nn2)cn1Cc1ccc(-c2ccccc2-c2nn[nH]n2)cc1` has a Ki [1] of 12 nM and an Inhibition [3] of -30%.

In the case of `CCCCc1nc(-c2nc(C)ccc2C(=O)OC)cn1Cc1ccc(-c2ccccc2-c2nn[nH]n2)cc1`, the Ki [1] is reported as 32 nM.

Work on `CCCCc1nc(-c2cccnc2C(=O)OC)cn1Cc1ccc(-c2ccccc2-c2nn[nH]n2)cc1` yielded a Ki [1] of 45 nM.

`CCCCc1nc(-c2cccc(C(=O)OC)n2)cn1Cc1ccc(-c2ccccc2-c2nn[nH]n2)cc1` gave a Ki [1] of 19 nM and an Inhibition [2] of -23%.

For `CCCCc1nc(-c2cnccn2)cn1Cc1ccc(-c2ccccc2-c2nn[nH]n2)cc1`, the Ki [1] was 40 nM.

With `CCCCc1nc(-c2nc(C)cnc2C)cn1Cc1ccc(-c2ccccc2-c2nn[nH]n2)cc1` the Ki [1] was 77 nM and the Inhibition [2] was -18%.

Compound `CCCCc1nc(-c2cc(C(=O)OC)cc(C)[n+]2[O-])cn1Cc1ccc(-c2ccccc2-c2nn[nH]n2)cc1` has a Ki [1] of 180 nM.

`CCCCc1nc(-c2ccc(C(=O)OC)c[n+]2[O-])cn1Cc1ccc(-c2ccccc2-c2nn[nH]n2)cc1` was tested, and the Ki [1] was 27 nM.

`CCCCc1nc(-c2nccc[n+]2[O-])cn1Cc1ccc(-c2ccccc2-c2nn[nH]n2)cc1` gave a Ki [1] of 61 nM.

Work on `CCCCc1nc(-c2ccc(C(=O)OC)[n+]([O-])n2)cn1Cc1ccc(-c2ccccc2-c2nn[nH]n2)cc1` yielded a Ki [1] of 54 nM.

Compound `CCCCc1nc(-c2cnc(C(=O)OC)nc2C)cn1Cc1ccc(-c2ccccc2-c2nn[nH]n2)cc1` has a Ki [1] of 70 nM.

Compound `CCCCc1nc(-c2ccc(C)[n+]([O-])n2)cn1Cc1ccc(-c2ccccc2-c2nn[nH]n2)cc1` has a Ki [1] of 40 nM and an Inhibition [2] of -27%.

Work on `CCCCc1nc(-c2ccc(C(=O)OC)cn2)cn1Cc1ccc(-c2ccccc2-c2nn[nH]n2)cc1` yielded a Ki [1] of 12 nM and an Inhibition [2] of -33%.

`CCCCc1nc(-c2cncc[n+]2[O-])cn1Cc1ccc(-c2ccccc2-c2nn[nH]n2)cc1` was tested, and the Ki [1] was 243 nM.

Work on `CCCCc1nc(-c2nc(C)ccc2OC)cn1Cc1ccc(-c2ccccc2-c2nn[nH]n2)cc1` yielded a Ki [1] of 250 nM.

In the case of `CCCCc1nc(-c2c(OC)ccc(C)[n+]2[O-])cn1Cc1ccc(-c2ccccc2-c2nn[nH]n2)cc1`, the Ki [1] is reported as 38 nM and the Inhibition [2] is reported as -22%.

In the case of `CCCCc1nc(-c2ncccc2C(=O)OC)cn1Cc1ccc(-c2ccccc2-c2nn[nH]n2)cc1`, the Ki [1] is reported as 40 nM.

With `CCCCc1nc(-c2ccc(C)n[n+]2[O-])cn1Cc1ccc(-c2ccccc2-c2nn[nH]n2)cc1` the Ki [1] was 44 nM and the Inhibition [2] was -35%.

For `CCCCc1nc(-c2c(C(=O)OC)ccc(C)[n+]2[O-])cn1Cc1ccc(-c2ccccc2-c2nn[nH]n2)cc1`, the Ki [1] was 4.5 nM and the Inhibition [2] was -55%.

`CCCCc1nc(-c2nccnc2C(=O)OC)cn1Cc1ccc(-c2ccccc2-c2nn[nH]n2)cc1` gave a Ki [1] of 90 nM.

For `CCCCc1nc(-c2ccc(C(=O)OC)nn2)cn1Cc1ccc(-c2ccccc2-c2nn[nH]n2)cc1`, the Ki [1] was 8.8 nM and the Inhibition [2] was -9.3%.

Work on `CCCCc1nc(-c2cc(C(=O)OC)c[n+]([O-])c2)cn1Cc1ccc(-c2ccccc2-c2nn[nH]n2)cc1` yielded a Ki [1] of 41 nM.

With `CCCCc1nc(-c2cnccc2C(=O)OC)cn1Cc1ccc(-c2ccccc2-c2nn[nH]n2)cc1` the Ki [1] was 67 nM.

For `CCCCc1nc(Cl)c(CO)n1Cc1ccc(-c2ccccc2-c2nnn[nH]2)cc1` [LOSARTAN], the Inhibition [2] was -33%.

`CCCCc1nc(-c2ncccc2OC)cn1Cc1ccc(-c2ccccc2-c2nn[nH]n2)cc1` gave a Ki [1] of 290 nM.
